# Compound activity deposited in PubChem BioAssay by several laboratories.
# M18AAP inhibitor: blocks P. falciparum M18 aspartyl aminopeptidase; recombinant PfM18AAP, H-Glu-NHMec fluorogenic cleavage; inhibition, % at 7.35 µM; hit rate 1.2% among 290,000; AID 1822;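 active means inhibition above the campaign mean inhibition over all tested compounds plus 3 SD, cut at about 28% in these data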
# HCV NS3 hel inh: blocks Hepatitis C virus NS3 helicase unwinding. inhibition, % at 10.9 µM. NS3 helicase DNA unwinding, Cy5 molecular beacon fluorescence. hit rate 0.56% among 290,000;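 active means inhibition above the mean of all tested compounds plus 3 SD, set per campaign, cut at about 35% in these data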
#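 System: HCV NS3 helicase fragment; control set: DMSO and thioflavine S; technique: Cy5 fluorescence at 0 and 60 min, beacon hairpin quenching; reagent: beacon DNA duplex substrate plus ATP; replicates: singlicate; schedule: 1 h reaction at 25 °C, ATP-initiated; medium: MOPS buffer pH 6.5 with MgCl2, DTT, Tween20, BSA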
# ALR H2O2 inh: human ALR oxidase inhibition via reduced H2O2. AID 485317. P55789. hit rate 3.8% among 290,000. purified ALR, DTT oxidation, H2O2 HRP-luminol luminescence. inhibition, % (concentration not given with the values);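 active means mean replicate inhibition above about 79%, with every replicate also reaching it, limit read from the data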
# Target sequence (P55789 whole entry, looked up): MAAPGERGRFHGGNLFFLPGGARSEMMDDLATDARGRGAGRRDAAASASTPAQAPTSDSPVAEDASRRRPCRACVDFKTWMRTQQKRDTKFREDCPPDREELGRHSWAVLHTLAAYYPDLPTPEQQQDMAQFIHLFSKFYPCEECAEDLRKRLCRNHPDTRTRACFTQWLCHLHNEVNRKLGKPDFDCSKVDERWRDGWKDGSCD
# ZTA DNA inh: ZTA (EBV) inhibition in EBNA-1 counter-screen; P03206; ZTA-DNA binding, fluorescence polarization; inhibition, % at 11 µM; hit rate 0.15% among 320,000; AID 2234; in the data active means inhibition above about 33%
# Target sequence (P03206 whole entry, looked up): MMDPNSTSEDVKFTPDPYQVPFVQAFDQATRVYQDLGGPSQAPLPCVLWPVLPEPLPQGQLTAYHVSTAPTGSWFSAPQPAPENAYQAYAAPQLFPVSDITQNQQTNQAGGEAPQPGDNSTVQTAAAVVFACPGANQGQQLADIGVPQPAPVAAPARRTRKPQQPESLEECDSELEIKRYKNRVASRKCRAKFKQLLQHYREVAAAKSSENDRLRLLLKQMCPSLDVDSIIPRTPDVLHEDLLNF
# EBNA-1 inhibitor: blocks EBNA-1 binding to DNA | EBNA-1 DNA binding, fluorescence polarization | inhibition, % at 14.8 µM | hit rate 0.34% among 300,000; in the data active means inhibition above about 28%
# core dimer inh: blocks dimerization of HCV core protein | TR-FRET GST/Flag-core106 dimerization, 1536-well | hit rate 0.33% among 300,000 | inhibition, % at 5 µM;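 active means inhibition above the mean of all tested compounds plus 3 SD, set per screening campaign, cut at about 45% in these data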
#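 Assay system: tagged HCV core106 pair (GST and Flag); medium: KF-containing HEPES buffer, pH 7.45, DTT, CHAPS, BSA; also added: Eu donor and XL665 acceptor anti-tag antibodies; dosing: 5 µM single dose; timing: compound-protein-antibody incubation 4 h at 22.5 °C; signal: TR-FRET 671 and 617 nm emission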
# Hits are given with their value; - = inactive; . = not tested or not shown. This is a sample that favours compounds with a hit; in the whole collection about 5.2% have one here.
SMILES,M18AAP inhibitor,HCV NS3 hel inh,ALR H2O2 inh,ZTA DNA inh,EBNA-1 inhibitor,core dimer inh
O=C(OCC(=O)N1CCN(C(=O)c2ccco2)CC1)c1cc(-c2ccco2)nc2ccccc12,-,-,93,-,-,68
NCCCC[C@H]1CNC(=S)N1CCc1cccc(F)c1,-,-,-,-,-,-
COc1ccc(C(=O)Nc2ccccc2N2CCCC2)cc1,-,-,94,-,-,-
CCn1c(SCC(=O)NC2CCCCC2)nnc1-c1ccccc1F,-,-,-,-,-,-
O=S1(=O)CC2N=C(N(Cc3ccc(F)cc3Cl)c3ccccc3F)SC2C1 (stereo not drawn),-,-,98,-,-,-
CN(c1ccccc1C(=O)N1CCN(c2ccccc2)CC1)S(C)(=O)=O,-,-,87,-,-,-
Cc1cnc(C(=O)OCc2nc3ccsc3c(=O)[nH]2)cn1,.,.,-,-,.,.
Cc1ccc(C(=O)N2CCCC(Nc3ccc(F)cc3)C2)cc1C (stereo not drawn),-,-,98.7,-,-,-
O=C(Cn1nnc(-c2ccccc2)n1)OCc1csc(-c2ccccc2)n1,-,-,99,-,-,-
O=C(O)CCCCCNc1nc(=S)[nH]c2ccccc12,-,-,82,-,-,-
NC(=O)CNC(=O)[C@@H]1CC2(CC(c3ccc(Cl)cc3)=NO2)CN1C(=O)c1ccccc1 (stereo partly drawn),-,-,-,-,-,-
CCC(C)N(C(=O)c1csnn1)C(C(=O)NC1CCCC1)c1ccccc1F (stereo not drawn),-,-,-,-,-,-
CCN(c1ccccc1)S(=O)(=O)c1nnc(NC(=O)CC(C)C)s1,-,-,.,-,-,-
CCOC(=O)NNC(=O)c1[nH]c2ccc(Br)cc2c1-c1ccccc1,-,-,-,-,-,-
O=C(O)CSc1c[nH]c2ccccc12,-,-,98,-,-,-
CCOc1ccccc1CN1CCNC(=O)C1CC(=O)NC1CCCCCCC1 (stereo not drawn),-,-,.,-,-,-
O=C(CSc1nc2ccccc2c(=O)n1CC1CCCO1)Nc1ccc(F)cc1 (stereo not drawn),-,-,.,-,-,-
COc1cc(NS(=O)(=O)c2ccc(NC(=O)COc3ccccc3Cl)cc2)nc(OC)n1,-,-,93,-,-,-
CCN(CC)CCn1c2c(c(SCC(=O)Nc3cccc4ccccc34)nc1=O)CCCC2,.,.,96,-,-,-
Cc1ccc(C(C[N+](=O)[O-])c2c(C)[nH]n(-c3ccccc3)c2=O)cc1 (stereo not drawn),-,-,-,-,-,-
O=C(NNC(=O)c1cc2ccccc2oc1=O)c1ccccc1[N+](=O)[O-],-,-,-,-,-,-
N#CCCn1c(=S)[nH]c2ccccc21,-,-,-,-,-,-
Cc1ccc(CNC(=O)CCCn2c(=O)c3ccccc3n(CC(=O)NCc3ccco3)c2=O)cc1,-,-,-,-,-,-
NC(=O)N/N=C/c1sc(N2CCCCC2)nc1-c1cccs1,.,.,97,-,-,-
CCN(CC)CCn1c2c(c(SCC(=O)NCc3ccccc3)nc1=O)CCC2,.,.,-,-,-,-
SMILES,M18AAP inhibitor,HCV NS3 hel inh,ALR H2O2 inh,ZTA DNA inh,EBNA-1 inhibitor,core dimer inh
CC(=O)Nc1ccc(NC(=O)C(C)Sc2n[nH]c(=O)n2Cc2ccccc2)cc1 (stereo not drawn),-,-,-,-,-,-
O=C(CCl)N=c1sccn1Cc1ccccc1Cl,-,-,.,-,-,-
O=C(CN(c1cccc(C(F)(F)F)c1)S(=O)(=O)c1ccccc1)N1CCOCC1,-,-,.,-,-,-
C/C(=N\NC(=O)C1CC1c1ccccc1)c1cccc([N+](=O)[O-])c1 (stereo not drawn),-,-,-,-,-,-
C/C(=N\NC(=O)c1cc(C)nc2ccccc12)c1cccc(Cl)c1,-,-,-,-,-,-
COc1ccc2cc(/C=N/NC(=O)CSCc3ccc([N+](=O)[O-])cc3)c(Cl)nc2c1,-,-,99.1,-,-,-
CC(C)c1c(O)nc(SCC(=O)Nc2ccc3c(c2)CCC3)[nH]c1=O,-,-,99,-,-,-
COc1ccc(N2CCN(C(=O)CSc3ccccc3)CC2)cc1,-,-,-,-,-,-
CCCCN(C(=O)c1ccc(S(=O)(=O)N2CCC(C)CC2)cc1)C1CCS(=O)(=O)C1 (stereo not drawn),.,.,-,-,-,-
CC12CCC(=O)N1C(C(=O)Nc1ccc(SC(F)F)cc1)CS2 (stereo not drawn),.,.,-,-,-,-
COc1ccc(CN2CCNC(=O)C2CC(=O)NCCCC2CCCC2)c(F)c1 (stereo not drawn),-,-,-,-,-,-
CCc1ccccc1NC(=O)CN1C(=O)C2CCCN2c2ncc(Cl)cc21 (stereo not drawn),-,-,-,-,-,-
Cc1cccc(C(=O)N[C@H](C(=O)OCc2cc(=O)n3c(n2)sc2ccccc23)C(C)C)c1,-,-,-,-,-,49
COC(=O)NCC(c1ccc2c(c1)OCO2)N1CCN(c2ccc(OC)cc2)CC1 (stereo not drawn),-,-,91,-,-,-
COc1ccc(NC(=O)CSc2c3c(nc4cc(Cl)ccc24)CCCC3)cc1OC,-,-,99,-,-,-
CC(C)Sc1nc2c(cnn2-c2ccc(Cl)cc2)c(=O)[nH]1,-,-,-,-,-,-
c1ccc(Nc2ccnc(Nc3ccccc3)n2)cc1,-,-,96,-,-,-
Cc1ccc(N2C(=O)C3C(C2=O)C(C(=O)c2ccc(Cl)cc2)N2CCCC32)cc1 (stereo not drawn),-,-,-,-,-,62
CCOC(=O)c1cc(C#N)c(SCC(=O)Nc2ccc(C(C)=O)cc2)[nH]c1=O,-,-,99,-,-,-
CN(C)c1ccc(/C=C(/C(=O)c2ccc(Cl)cc2Cl)n2cncn2)cc1,-,-,.,-,-,-
COc1cc(C2Nc3c(F)cccc3C3C=CCC32)cc(Br)c1OC (stereo not drawn),-,-,-,-,-,46
COc1ccc(N2C(=O)[C@@H]3[C@H](C2=O)[C@H](C(=O)c2ccc(OC(C)=O)cc2)N2N=CC=C[C@@H]32)cc1,-,-,-,-,-,46
CC(=O)Nc1ccc(S(=O)(=O)NNC(=S)NCC2CCCO2)cc1 (stereo not drawn),-,-,90,-,-,-
Cc1ccc(-c2nn(-c3ccccc3)cc2C2CC(c3cccs3)=NN2C(=O)CCC(=O)O)cc1 (stereo not drawn),-,-,-,-,-,-
COc1cc(C)c(C(=O)Oc2cc(C)c(C(=O)O)c(O)c2C)c(O)c1C,.,.,97,-,-,-
SMILES,M18AAP inhibitor,HCV NS3 hel inh,ALR H2O2 inh,ZTA DNA inh,EBNA-1 inhibitor,core dimer inh
C1CCC(c2nn3c(-c4n[nH]c5c4CCC5)nnc3s2)CC1,-,-,.,-,-,51
Cc1cc(/C=N/n2cnnc2)c(C)n1-c1ccc(Cl)cc1,-,-,-,-,-,-
CCn1c(CN2CCN(c3ccc(Cl)cc3)CC2)nc2ccccc21,-,-,95.7,-,-,-
Cc1ccc2c(c1)c1c(n2CC(O)CN2CCCCC2C)CCCC1 (stereo not drawn),-,-,95.3,-,-,-
COc1ccc(/C=N\NC(=O)CNC(=O)C2COc3ccccc3O2)cc1[N+](=O)[O-] (stereo not drawn),-,-,-,-,-,-
CCCCNC(=O)CCn1c(=O)c2ccccc2n(CC(=O)NCCc2ccc(OC)c(OC)c2)c1=O,-,-,-,-,-,-
COc1cc(OC)c(N(C)C(=O)c2cc3c(s2)-c2ccccc2S(=O)(=O)C3)cc1Cl,.,.,-,-,-,-
CC(C)CC(=O)Nc1ccc(Nc2ccccc2)cc1,-,-,99,-,-,-
CCCCOC(=O)C1[C@H]2C(=O)N(Cc3cccs3)C[C@]23C=C[C@H]1O3 (stereo partly drawn),-,-,-,-,-,-
